# Laboratory results published in ChEMBL document CHEMBL2069266, “An expeditious regioselective synthesis of novel bioactive indole-substituted chromene derivatives via one-pot three-component reaction” (2012).
# Legend:
# Assay type in all cases: functional
# Conditions in all cases: read-out: DIZ
# Micrococcus luteus = assay: Antibacterial activity against Micrococcus luteus at 12 ug/well after 24 hrs by agar well diffusion method
# Summary of the method: (§1)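 Colonies subcultured from nutrient agar into nutrient broth, grown 37 °C for 18 h, then inoculated onto Mueller-Hinton agar plates (four plates). Wells cut with sterile 5 mm glass tube; […] of 100 µg/ml DMSO solution added per well; incubated 37 °C for 24 h before reading inhibition. Data from duplicate or triplicate experiments.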
# Bacillus subtilis = assay: Antibacterial activity against Bacillus subtilis at 12 ug/well after 24 hrs by agar well diffusion method; summary of the method: as §1
# Salmonella enterica = assay: Antibacterial activity against Salmonella enterica at 12 ug/well after 24 hrs by agar well diffusion method; summary of the method: as §1
# Pseudomonas aeruginosa = assay: Antibacterial activity against Pseudomonas aeruginosa at 12 ug/well after 24 hrs by agar well diffusion method; summary of the method: as §1
SMILES,zone of inhibition at 12 µg/disc (Micrococcus luteus) [mm],zone of inhibition at 12 µg/disc (Bacillus subtilis) [mm],zone of inhibition at 12 µg/disc (Salmonella enterica) [mm],zone of inhibition at 12 µg/disc (Pseudomonas aeruginosa) [mm]
NC1=C(C(=O)c2c[nH]c3ccccc23)C(c2ccc(F)cc2)c2c(ccc3ccccc23)O1 (centres undefined),30,11,6,–
NC1=C(C(=O)c2c[nH]c3ccccc23)C(c2ccc(Cl)cc2)c2c(ccc3ccccc23)O1 (centres undefined),8,–,17,–
NC1=C(C(=O)c2c[nH]c3ccccc23)C(c2ccc(Br)cc2)c2c(ccc3ccccc23)O1 (centres undefined),10,–,–,–
NC1=C(C(=O)c2c[nH]c3ccccc23)C(c2cccc([N+](=O)[O-])c2)c2c(ccc3ccccc23)O1 (centres undefined),29,8,–,–
COc1cccc(C2C(C(=O)c3c[nH]c4ccccc34)=C(N)Oc3ccc4ccccc4c32)c1 (centres undefined),35,–,–,17
NC1=C(C(=O)c2c[nH]c3ccccc23)C(c2ccc(C3C(C(=O)c4c[nH]c5ccccc45)=C(N)Oc4ccc5ccccc5c43)cc2)c2c(ccc3ccccc23)O1 (centres undefined),7,–,–,–
NC1=C(C(=O)c2c[nH]c3ccc(Br)cc23)C(c2ccc(Cl)cc2)c2c(ccc3ccccc23)O1 (centres undefined),45,6,–,–
NC1=C(C(=O)c2c[nH]c3ccc(Br)cc23)C(c2ccc(Cl)cc2Cl)c2c(ccc3ccccc23)O1 (centres undefined),30,–,–,–
NC1=C(C(=O)c2c[nH]c3ccc(Br)cc23)C(c2cccnc2)c2c(ccc3ccccc23)O1 (centres undefined),11,–,6,–
NC1=C(C(=O)c2c[nH]c3ccc(Br)cc23)C(c2ccc(C3C(C(=O)c4c[nH]c5ccc(Br)cc45)=C(N)Oc4ccc5ccccc5c43)cc2)c2c(ccc3ccccc23)O1 (centres undefined),30,6,–,–
Cc1[nH]c2ccccc2c1C(=O)C1=C(N)Oc2ccc3ccccc3c2C1c1ccc(Cl)cc1Cl (centres undefined),50,–,15,15
CC[C@H]1OC(=O)[C@H](C)[C@@H](O[C@H]2C[C@@](C)(OC)[C@@H](O)[C@H](C)O2)[C@H](C)[C@@H](O[C@@H]2O[C@H](C)C[C@H](N(C)C)[C@H]2O)[C@](C)(O)C[C@@H](C)C(=O)[C@H](C)[C@@H](O)[C@]1(C)O [ERYTHROMYCIN],10,12,8,10
CN(C)[C@@H]1C(O)=C(C(N)=O)C(=O)[C@@]2(O)C(O)=C3C(=O)c4c(O)cccc4[C@@](C)(O)[C@H]3C[C@@H]12 [TETRACYCLINE],16,14,7,18
